Publication PMC6360136 (Investigational new drugs, 2018)

Experiments:
[1] = system: RTKs (EGFR, Met, IGF-1Rβ) in PANC-1 and EC46 cells; experiment: Immunoblot analysis of receptor tyrosine kinases; type: cell-based, human; settings: 24 h
In short: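 PANC-1 and EC46 cells were seeded at 200,000/well and attached overnight. Medium was renewed with the test compound or EtOH control added. Whole-cell lysates were taken at 24 h in phosphatase-safe buffer and protein was quantified by BCA. Equal protein was resolved on 4–12% SDS-PAGE and transferred to PVDF. Blots were probed for EGFR, Met, IGF-1Rβ and β-actin, with chemiluminescent detection.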

[2] = system: orthotopic pancreatic PDX tumor; experiment: TUNEL staining of PDX tumors; type: in vivo, NSG mice; settings: PDX tumors at euthanasia, 0.25 mg/kg i.p. every other day, vs vehicle
In short: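 Orthotopic PDX mice received test compound 0.25 mg/kg i.p. or DMSO every other day. At endpoint, tumours were formalin-fixed and paraffin-embedded, and 5 micron sections were cut. Sections were stained for Ki-67 (proliferation) or by TUNEL (apoptosis). Ki-67 was scored as the average number of positive cells per high-power field by image analysis.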

[3] = system: EC68, EC46 and PANC-1 cells; experiment: Cell growth MTT assay; type: cell-based, human; settings: in vitro studies, Fig. 1, MTT 48 h
In short: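 PANC-1 and primary patient-derived pancreatic cancer lines EC46 and EC68 were grown in DMEM/F-12K (1:1) with 10% FBS at 37 °C and 5% CO2. Cells were seeded at 5000/well and attached overnight. They were then exposed for 48 h to the test compound at various concentrations or to EtOH solvent control. Viability was read by MTT, and curves were fitted by nonlinear regression.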

EC68 cells = experiment: Cell viability assay; type: cell-based, human; settings: EC68 primary pancreatic cancer cells, MTT, 48 h
[4] = system: VEGF-A secretion in PANC-1 and EC46 cells; experiment: VEGF-A AlphaLISA; type: cell-based, human; settings: 12 h

In the case of `CC[C@H](C)[C@@H]1C(=O)N2CCC[C@@H]2C(=O)O[C@H](C(C)(C)C)C[C@@H](C)C[C@@H](O)C(C)(C)C2=N[C@H](CCC(=O)N[C@@H](Cc3ccc(OC)cc3)C(=O)N(C)[C@@H](C)C(=O)N1C)CS2` [Apra S10, apratoxin S10], the “effect on RTKs” value [1] is reported as “potently downregulated various RTKs”, the “number of cells undergoing apoptosis (TUNEL)” value [2] is reported as “no difference” and the “concentration required to achieve the maximal response” value [3] is reported as “around 50 nM”. The “concentration required to achieve the maximal response (minimum effective concentration)” value [3] was roughly 40 ng/mL, the GI50 (EC68 cells) was 0.35 nM and the “effect on VEGF-A secretion” value [4] was “inhibited the secretion of VEGF-A at low nanomolar to subnanomolar concentrations”.
